In brackets after ≈: the same amount, converted by molar mass.
System: Dickeya chrysanthemi
Assay: Antibacterial activity against Erwinia chrysanthemi ITCC B-40 assessed as as growth inhibition at 100 ug/disk after 24 hr by disk diffusion method
Type: functional
Conditions: ITCC B-40, 24 h, read-out: DIZ
How it was run: (§1)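 Disk diffusion on nutrient agar. Strains kept on NA slants at 37 °C and subcultured in nutrient broth before testing. A log-phase culture was spread on solidified medium, and sterile disks were loaded with compound from DMSO stock. DMSO served as control, with commercial antibiotics for reference. Plates ran 24 h at 37 °C, and inhibition zones (mm) were read in quadruplicate.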

SMILES | zone of inhibition at 100 µg/disc [mm]
CCOC(=O)C1C(=O)C=C(c2ccccc2)CC1c1cc(OC)c(OC)c(OC)c1 (stereo unspecified) | 0
CCOC(=O)C1C(=O)C=C(c2ccc(C)cc2)CC1c1ccc(C)cc1 (stereo unspecified) | 0
COc1ccc(C2CC(c3ccccc3)=Cc3n[nH]c(O)c32)cc1 (stereo unspecified) | 0
CCOC(=O)C1C(=O)C=C(c2ccc3c(c2)OCO3)CC1c1ccc(OC)cc1 (stereo unspecified) | 0

System: Athelia rolfsii
Assay: Antifungal activity against Athelia rolfsii ITCC 6181 by food poisoning method
Type: functional
Conditions: Agroathelia rolfsii
How it was run: (§2)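 Poisoned food technique on PDA at several concentrations. A 5 mm mycelial plug from the growing edge of a 2-week-old colony was placed inoculum-side down at the plate centre. Plates incubated at 27 °C until control growth was nearly complete. Colony diameter measured, percent inhibition calculated against control, LC50 derived. Four replicates per treatment.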

SMILES | LC50 [µg/mL]
CCOC(=O)C1C(=O)C=C(c2ccccc2)CC1c1cc(OC)c(OC)c(OC)c1 (stereo unspecified) | 365 (≈ 889 µM)
CCOC(=O)C1C(=O)C=C(c2ccc(C)cc2)CC1c1ccc(C)cc1 (stereo unspecified) | 321 (≈ 921 µM)
COc1ccc(C2CC(c3ccccc3)=Cc3n[nH]c(O)c32)cc1 (stereo unspecified) | 713 (≈ 2240 µM)
CCOC(=O)C1C(=O)C=C(c2ccc3c(c2)OCO3)CC1c1ccc(OC)cc1 (stereo unspecified) | 380 (≈ 963 µM)

System: Radical scavenging activity
Assay: Antioxidant activity assessed as DPPH free radical scavenging activity at 80 ug/mL after 20 min by UV-Vis spectrophotometric analysis
Type: functional
Conditions: not given
How it was run: (§3)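 DPPH radical scavenging: samples were held at room temperature for 20 min in the dark, and absorbance was read at 517 nm. The control contained DMSO without compound, and methanol was used for baseline correction. Scavenging percentage was calculated from the absorbances.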

SMILES | Activity [%]
COc1ccc(C2CC(c3ccccc3)=Cc3n[nH]c(O)c32)cc1 (stereo unspecified) | 88.4

System: Radical scavenging activity
Assay: Antioxidant activity assessed as DPPH free radical scavenging activity at 40 ug/mL after 20 min by UV-Vis spectrophotometric analysis
Type: functional
Conditions: not given
How it was run: as §3

SMILES | Activity [%]
COc1ccc(C2CC(c3ccccc3)=Cc3n[nH]c(O)c32)cc1 (stereo unspecified) | 50.3

System: Radical scavenging activity
Assay: Antioxidant activity assessed as DPPH free radical scavenging activity at 200 ug/mL after 20 min by UV-Vis spectrophotometric analysis
Type: functional
Conditions: not given
How it was run: as §3

SMILES | Activity [%]
COc1ccc(C2CC(c3ccccc3)=Cc3n[nH]c(O)c32)cc1 (stereo unspecified) | 91.8

System: Bacillus thuringiensis
Assay: Antibacterial activity against Bacillus thuringiensis MTCC 6941 assessed as growth inhibition at 100 ug/disk after 24 hr by disk diffusion method
Type: functional
Conditions: MTCC 6941, 24 h, read-out: DIZ
How it was run: as §1

SMILES | zone of inhibition at 100 µg/disc [mm]
CCOC(=O)C1C(=O)C=C(c2ccccc2)CC1c1cc(OC)c(OC)c(OC)c1 (stereo unspecified) | 0
CCOC(=O)C1C(=O)C=C(c2ccc(C)cc2)CC1c1ccc(C)cc1 (stereo unspecified) | 0
COc1ccc(C2CC(c3ccccc3)=Cc3n[nH]c(O)c32)cc1 (stereo unspecified) | 0
CCOC(=O)C1C(=O)C=C(c2ccc3c(c2)OCO3)CC1c1ccc(OC)cc1 (stereo unspecified) | 0

System: Radical scavenging activity
Assay: Antioxidant activity assessed as DPPH free radical scavenging activity at 20 ug/mL after 20 min by UV-Vis spectrophotometric analysis
Type: functional
Conditions: not given
How it was run: as §3

SMILES | Activity [%]
COc1ccc(C2CC(c3ccccc3)=Cc3n[nH]c(O)c32)cc1 (stereo unspecified) | 30.6

System: Staphylococcus aureus
Assay: Antibacterial activity against Staphylococcus aureus MTCC 3160 assessed as growth inhibition at 100 ug/disk after 24 hr by disk diffusion method
Type: functional
Conditions: MTCC 3160, 24 h, read-out: DIZ
How it was run: as §1

SMILES | zone of inhibition at 100 µg/disc [mm]
CCOC(=O)C1C(=O)C=C(c2ccccc2)CC1c1cc(OC)c(OC)c(OC)c1 (stereo unspecified) | 0
CCOC(=O)C1C(=O)C=C(c2ccc(C)cc2)CC1c1ccc(C)cc1 (stereo unspecified) | 0
COc1ccc(C2CC(c3ccccc3)=Cc3n[nH]c(O)c32)cc1 (stereo unspecified) | 0
CCOC(=O)C1C(=O)C=C(c2ccc3c(c2)OCO3)CC1c1ccc(OC)cc1 (stereo unspecified) | 0

System: Bacillus pumilus
Assay: Antibacterial activity against Bacillus pumilus MTCC 2466 assessed as growth inhibition at 100 ug/disk after 24 hr by disk diffusion method
Type: functional
Conditions: MTCC 2466, 24 h, read-out: DIZ
How it was run: as §1

SMILES | zone of inhibition at 100 µg/disc [mm]
CCOC(=O)C1C(=O)C=C(c2ccccc2)CC1c1cc(OC)c(OC)c(OC)c1 (stereo unspecified) | 0
CCOC(=O)C1C(=O)C=C(c2ccc(C)cc2)CC1c1ccc(C)cc1 (stereo unspecified) | 0
COc1ccc(C2CC(c3ccccc3)=Cc3n[nH]c(O)c32)cc1 (stereo unspecified) | 0
CCOC(=O)C1C(=O)C=C(c2ccc3c(c2)OCO3)CC1c1ccc(OC)cc1 (stereo unspecified) | 0

System: Radical scavenging activity
Assay: Antioxidant activity assessed as DPPH free radical scavenging activity at 400 ug/mL after 20 min by UV-Vis spectrophotometric analysis
Type: functional
Conditions: not given
How it was run: as §3

SMILES | Activity [%]
COc1ccc(C2CC(c3ccccc3)=Cc3n[nH]c(O)c32)cc1 (stereo unspecified) | 88.9

System: Radical scavenging activity
Assay: Antioxidant activity assessed as DPPH free radical scavenging activity at 10 ug/mL after 20 min by UV-Vis spectrophotometric analysis
Type: functional
Conditions: not given
How it was run: as §3

SMILES | Activity [%]
COc1ccc(C2CC(c3ccccc3)=Cc3n[nH]c(O)c32)cc1 (stereo unspecified) | 16.8

System: Rhizoctonia solani
Assay: Antifungal activity against Rhizoctonia solani ITCC 5563 by food poisoning method
Type: functional
Conditions: not given
How it was run: as §2

SMILES | LC50 [µg/mL]
CCOC(=O)C1C(=O)C=C(c2ccccc2)CC1c1cc(OC)c(OC)c(OC)c1 (stereo unspecified) | 139 (≈ 339 µM)
CCOC(=O)C1C(=O)C=C(c2ccc(C)cc2)CC1c1ccc(C)cc1 (stereo unspecified) | 231 (≈ 663 µM)
COc1ccc(C2CC(c3ccccc3)=Cc3n[nH]c(O)c32)cc1 (stereo unspecified) | 718 (≈ 2260 µM)
CCOC(=O)C1C(=O)C=C(c2ccc3c(c2)OCO3)CC1c1ccc(OC)cc1 (stereo unspecified) | 396 (≈ 1000 µM)

System: Radical scavenging activity
Assay: Antioxidant activity assessed as DPPH free radical scavenging activity at 300 ug/mL after 20 min by UV-Vis spectrophotometric analysis
Type: functional
Conditions: not given
How it was run: as §3

SMILES | Activity [%]
COc1ccc(C2CC(c3ccccc3)=Cc3n[nH]c(O)c32)cc1 (stereo unspecified) | 89.7

System: Pseudomonas aeruginosa
Assay: Antibacterial activity against Pseudomonas aeruginosa MTCC 2581 assessed as growth inhibition at 100 ug/disk after 24 hr by disk diffusion method
Type: functional
Conditions: MTCC 2581, 24 h, read-out: DIZ
How it was run: as §1

SMILES | zone of inhibition at 100 µg/disc [mm]
CCOC(=O)C1C(=O)C=C(c2ccccc2)CC1c1cc(OC)c(OC)c(OC)c1 (stereo unspecified) | 0
CCOC(=O)C1C(=O)C=C(c2ccc(C)cc2)CC1c1ccc(C)cc1 (stereo unspecified) | 10
COc1ccc(C2CC(c3ccccc3)=Cc3n[nH]c(O)c32)cc1 (stereo unspecified) | 0
CCOC(=O)C1C(=O)C=C(c2ccc3c(c2)OCO3)CC1c1ccc(OC)cc1 (stereo unspecified) | 0

System: Radical scavenging activity
Assay: Antioxidant activity assessed as DPPH free radical scavenging activity after 20 min by UV-Vis spectrophotometric analysis
Type: functional
Parameters: concentration or dose not given beside the values
Conditions: not given
How it was run: as §3

SMILES | Activity [%] | IC50 [µg/mL]
CCOC(=O)C1C(=O)C=C(c2ccccc2)CC1c1cc(OC)c(OC)c(OC)c1 (stereo unspecified) | 1.69 | –
CCOC(=O)C1C(=O)C=C(c2ccc(C)cc2)CC1c1ccc(C)cc1 (stereo unspecified) | 3.54 | –
COc1ccc(C2CC(c3ccccc3)=Cc3n[nH]c(O)c32)cc1 (stereo unspecified) | 50.2 | 29.62 (≈ 93 µM)
CCOC(=O)C1C(=O)C=C(c2ccc3c(c2)OCO3)CC1c1ccc(OC)cc1 (stereo unspecified) | 4.26 | –

System: Klebsiella pneumoniae
Assay: Antibacterial activity against Klebsiella pneumoniae MTCC 7028 assessed as growth inhibition at 100 ug/disk after 24 hr by disk diffusion method
Type: functional
Conditions: MTCC 7028, 24 h, read-out: DIZ
How it was run: as §1

SMILES | zone of inhibition at 100 µg/disc [mm]
CCOC(=O)C1C(=O)C=C(c2ccccc2)CC1c1cc(OC)c(OC)c(OC)c1 (stereo unspecified) | 0
CCOC(=O)C1C(=O)C=C(c2ccc(C)cc2)CC1c1ccc(C)cc1 (stereo unspecified) | 5
COc1ccc(C2CC(c3ccccc3)=Cc3n[nH]c(O)c32)cc1 (stereo unspecified) | 0
CCOC(=O)C1C(=O)C=C(c2ccc3c(c2)OCO3)CC1c1ccc(OC)cc1 (stereo unspecified) | 0

System: Radical scavenging activity
Assay: Antioxidant activity assessed as DPPH free radical scavenging activity at 500 ug/mL after 20 min by UV-Vis spectrophotometric analysis
Type: functional
Conditions: not given
How it was run: as §3

SMILES | Activity [%]
COc1ccc(C2CC(c3ccccc3)=Cc3n[nH]c(O)c32)cc1 (stereo unspecified) | 90.2

System: Xanthomonas oryzae
Assay: Antibacterial activity against Xanthomonas oryzae ITCC B-47 assessed as as growth inhibition at 100 ug/disk after 24 hr by disk diffusion method
Type: functional
Conditions: ITCC B-47, 24 h, read-out: DIZ

SMILES | zone of inhibition at 100 µg/disc [mm]
CCOC(=O)C1C(=O)C=C(c2ccccc2)CC1c1cc(OC)c(OC)c(OC)c1 (stereo unspecified) | 0
CCOC(=O)C1C(=O)C=C(c2ccc(C)cc2)CC1c1ccc(C)cc1 (stereo unspecified) | 0
COc1ccc(C2CC(c3ccccc3)=Cc3n[nH]c(O)c32)cc1 (stereo unspecified) | 0
CCOC(=O)C1C(=O)C=C(c2ccc3c(c2)OCO3)CC1c1ccc(OC)cc1 (stereo unspecified) | 0

System: Radical scavenging activity
Assay: Antioxidant activity assessed as DPPH free radical scavenging activity at 60 ug/mL after 20 min by UV-Vis spectrophotometric analysis
Type: functional
Conditions: not given
How it was run: as §3

SMILES | Activity [%]
COc1ccc(C2CC(c3ccccc3)=Cc3n[nH]c(O)c32)cc1 (stereo unspecified) | 79.7

System: Radical scavenging activity
Assay: Antioxidant activity assessed as DPPH free radical scavenging activity at 100 ug/mL after 20 min by UV-Vis spectrophotometric analysis
Type: functional
Conditions: not given
How it was run: as §3

SMILES | Activity [%]
COc1ccc(C2CC(c3ccccc3)=Cc3n[nH]c(O)c32)cc1 (stereo unspecified) | 89

From ChEMBL document CHEMBL3045565, “Microwave synthesis, characterization and bio-efficacy evaluation of novel chalcone based 6-carbethoxy-2-cyclohexen-1-one and 2H-indazol-3-ol derivatives” (Eur J Med Chem, 2013)
